From ChEMBL document CHEMBL1144013, “Indol-3-yl-tetramethylcyclopropyl ketones: effects of indole ring substitution on CB2 cannabinoid receptor activity” (J Med Chem, 2008)
Calls of active or inactive are those of the source. No cut-off for these calls is given here.

What was measured:
[1] = species: Rattus norvegicus; assay: Antiinflammatory activity against CB1 receptor antagonist SR-141716A-pretreated rat CFA-induced chronic inflammatory thermal hyperalgesia model assessed as effect on paw withdrawal latency; format: functional, organism-based
In short: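 Rats received 150 µL of 50% CFA in PBS into the right hind plantar paw. Thermal hyperalgesia was tested 48 h later after antagonist pretreatment, dosing in 5% DMSO/95% PEG vehicle, n = 6 per dose. Paw withdrawal latency was measured 30 min post-dose in the ipsilateral and contralateral paws, with 3 trials about 5 min apart. The value is the mean of the two shortest latencies, compared with vehicle.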

[2] = species: Rattus norvegicus; assay: Antiinflammatory activity against CB2 receptor antagonist SR-144528-pretreated rat CFA-induced chronic inflammatory thermal hyperalgesia model assessed as effect on paw withdrawal latency; format: functional, organism-based
In short: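 Rats given 150 µL of 50% CFA in PBS into right hind plantar paw; thermal hyperalgesia tested 48 h later. Compound in 5% DMSO/95% PEG; PWL read 30 min post dose in ipsilateral and contralateral paws, 3 trials ~5 min apart, mean of two shortest latencies. n = 6 per dose; compared against vehicle. Antagonist pretreatment group included.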

Activity [1]	Compound	Activity [2]
Active	Cc1c(C(=O)NN2CCCCC2)nn(-c2ccc(Cl)cc2Cl)c1-c1ccc(Cl)cc1	
	Cc1ccc(Cn2nc(C(=O)NC3C(C)(C)C4CC[C@@]3(C)C4)cc2-c2ccc(Cl)c(C)c2)cc1 (some centres not stated)	inactive
